The values that follow come from ChEMBL document CHEMBL3272280, “Prostaglandin isosteres. 1. (8-Aza-, 8,10-diaza-, and 8-aza-11-thia)-9-oxoprostanoic acids and their derivatives” (J Med Chem, 1977).

The nature of series [1]: Retardation factor, Rf of the compound. The format is physicochemical. The method, boiled down:
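Thin-layer chromatography on SiO2 plates; eluent A, CHCl3-CH3OH-HOAc (98:1:1), other eluents as designated.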

For series [2], the species on record is Mus musculus. Put plainly: Binding affinity to prostaglandin receptor in Charles River CD-1 mouse ovary assessed as increase in cAMP accumulation using [8-14C]adenine at 1 ug/ml after 30 mins relative to control. The format is tissue-based. Conditions: Female gonad. The method, boiled down:
(§1)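 Virgin female mice over 70 days old; three ovaries per tube (15-25 mg), denuded of fat, preincubated 60 min at 37 °C in aerated Krebs-Ringer phosphate buffer pH 7.2 with 1 μCi [8-14C]adenine to label ATP. Then 0.2 mL 0.05 M theophylline in 0.15 M NaCl plus compound in 0.1 mL Me2SO added; 30 min, 37 °C. TCA stop, homogenization, [14C]-cAMP isolated including paper chromatography.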
For orientation: Cyclic AMP is a second messenger, typically raised through Gs and lowered through Gi signalling.

The species named for series [3] is Mus musculus. Put plainly: Binding affinity to prostaglandin receptor in Charles River CD-1 mouse ovary assessed as increase in cAMP accumulation using [8-14C]adenine at 25 ug/ml after 30 mins relative to control. It is filed as tissue-based. The note with it: Female gonad. The method, boiled down:
as §1

For series [4], the species on record is Mus musculus. Put plainly: Binding affinity to prostaglandin receptor in Charles River CD-1 mouse ovary assessed as increase in cAMP accumulation using [8-14C]adenine at 100 ug/ml after 30 mins relative to control. The format is tissue-based. Conditions: Female gonad. The procedure, abridged:
as §1

For series [5], the species on record is Rattus norvegicus. Put plainly: Displacement of [3H-PGE1] from Sprague-Dawley rat kidney prostaglandin receptor after 60 mins by scintillation counting analysis. The procedure, abridged: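 Kidney plasma membrane binding fraction from male rats (120-150 g); 125 μg of it incubated with 0.4 ng [3H]-PGE1 and test compound, 60 min, 37 °C. Diluted with 0.01 M Tris HCl-saline pH 7.5, bound label collected by filtration, rinsed, counted by liquid scintillation. Duplicate runs at each of three concentrations.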
Background: In a radioligand displacement assay an active substance lowers the binding of a labelled ligand.

Series [6] is filed under the species Mus musculus. Kind of series: Binding affinity to prostaglandin receptor in Charles River CD-1 mouse ovary assessed as increase in cAMP accumulation using [8-14C]adenine at 10 ug/ml after 30 mins relative to control. The format is tissue-based. Conditions: Female gonad. The method, boiled down:
as §1

Series [7] is filed under the species Mus musculus. Kind of series: Binding affinity to prostaglandin receptor in Charles River CD-1 mouse ovary assessed as increase in cAMP accumulation using [8-14C]adenine at 50 ug/ml after 30 mins relative to control. The format is tissue-based. Conditions: Female gonad. The method, boiled down: as §1
Series [8] is filed under the species Mus musculus. Put plainly: Binding affinity to prostaglandin receptor in Charles River CD-1 mouse ovary assessed as increase in cAMP accumulation using [8-14C]adenine at 200 ug/ml after 30 mins relative to control. It is filed as tissue-based. The note with it: Female gonad. The method, boiled down: as §1
For series [9], the species on record is Mus musculus. Kind of series: Binding affinity to prostaglandin receptor in Charles River CD-1 mouse ovary assessed as increase in cAMP accumulation using [8-14C]adenine at 0.1 ug/ml after 30 mins relative to control. Conditions: Female gonad. The format is tissue-based. The procedure, abridged: as §1
Series [10] is described as follows: Dissociation constant, pKa of the compound. The format is physicochemical.
The species entered for series [11] is Mus musculus. Kind of series: Binding affinity to prostaglandin receptor in Charles River CD-1 mouse ovary assessed as increase in cAMP accumulation using [8-14C]adenine at 0.01 ug/ml after 30 mins relative to control. Conditions: Female gonad. It is filed as tissue-based. The procedure, abridged: as §1
The species entered for series [12] is Mus musculus. Kind of series: Binding affinity to prostaglandin receptor in Charles River CD-1 mouse ovary assessed as increase in cAMP accumulation using [8-14C]adenine at 0.05 ug/ml after 30 mins relative to control. The format is tissue-based. The note with it: Female gonad. The method, boiled down:
as §1

The term pKa denotes the negative logarithm of the acid dissociation constant.

On to `CCCCCCCCC1CCC(=O)N1CCCCCCC(=O)O` (racemic), for which the Rf in series [1] amounted to 0.25. The fold change (FC) in [2] was 0.7; in [3], 8; in series [4], 13. This compound also gave an Activity in [5] of 8.3 µgequiv.

Consider `CCCCCC(O)CCC1SCC(=O)N1CCCCCCC(=O)O` (mixture of isomers), for which the Rf in series [1] is 0.12. For the same compound, the fold change (FC) in [2] was found to be 1.4; in series [3], 8; in series [4] it was 25. In addition, the Activity in series [5] is 0.39 µgequiv.

In the case of `CCCCCCCCC1C(=O)NC(=O)N1CCCCCCC(=O)O` (racemic), the Rf in [1] was 0.2. Moreover, the figures for the fold change (FC) in series [3] and in series [4] were 3 and 6, respectively. Further, the Activity in [5] worked out at 5 µgequiv.

With `CCCCCCCCc1c[nH]c(=O)n1CCCCCCC(=O)O`, the Rf in series [1] came to 0.84. The fold change (FC) in series [3] stood at 5; in [4], 9. Further, the Activity in series [5] was 19.6 µgequiv.

Take `CCCCC[C@H](O)CC[C@H]1CCC(=O)[C@@H]1CCCCCCC(=O)O`: the fold change (FC) in series [2] worked out at 10; in series [3] it was 26; in [6] it was 25; in series [7], 19.

Regarding `O=C(O)CCCCCCN1C(=O)CS(=O)(=O)C1CCC(O)COc1ccc(F)cc1` (mixture of isomers), the Rf in series [1] is recorded as 0.13. The values for the fold change (FC) in [3] and in series [4] were 2 and 7, respectively.

In the case of `CCCCCC(O)CCCC(CCCCCCC(=O)O)C(C)=O` (configuration not stated), the fold change (FC) in [2] amounted to 2; in [3], 14; in series [4], 23; in series [6] it was 11; in series [7], 16; in series [8], 16. In [5], this compound registered an Activity of 833 ngequiv.

In the case of `CCCCCC(O)CCCC(CCCCCCC(=O)O)S(C)(=O)=O` (configuration not stated), the fold change (FC) worked out at 14 in [2]; 27 in [3]; 38 in series [4]; 2 in series [9]; 24 in series [6].

`CCCCCC(O)CCC1CCC(=O)N1CCCCCCC(=O)O` (mixture of isomers) showed a Rf in series [1] of 0.15. In [10], this compound yielded a pKa of 5.25. The fold change (FC) turned out to be 0.9 in [2], 8 in series [3] and 18 in series [4]. For the same compound, in series [5], the Activity was determined as 4.6 µgequiv.

Consider `CCCCCC(O)CCC1N(CCCCCCC(=O)O)C(=O)CS1(=O)=O` (mixture of isomers), for which, in [1], the Rf is 0.24. The fold change (FC) in [2] stood at 5; in series [3], 27; in series [4] it was 37; in series [6] it was 23. In [5], this compound registered an Activity of 0.06 µgequiv.

Take `CCCCC[C@H](O)/C=C/[C@H]1[C@H](O)CC(=O)[C@@H]1CCCCCCC(=O)O`: the fold change (FC) was found to be 54 in [2]; 62 in [3]; 62 in series [4]; 8 in series [11]; 25 in series [12]; 29 in series [9]. Moreover, in [6], the fold change (FC) was 60. This compound came in with an Activity in [5] of 1 ngequiv.
